Test results published in ChEMBL document CHEMBL4680123, “Synthesis of novel 3-halo-3-nitroflavanones and their activities as DNA methyltransferase inhibitors in cancer cells” (Eur J Med Chem, 2020).
The source made the active and inactive calls. The calls are words filed in the database; no cut-off is given here.

Columns and labels:
[1] = biological target: DNA (cytosine-5)-methyltransferase 3A (Homo sapiens) (UniProt Q9Y6K1); experiment: Inhibition of human DNMT3A catalytic domain expressed in Escherichia coli Rosetta-gamiTM 2(DE3) pLysS competent cells using biotinylated 6-FAM double strand DNA comprising unique CpG site […] incubated for 1 hrs by fluorescence based assay
[2] = biological target: DNA (cytosine-5)-methyltransferase 3A (Homo sapiens) (UniProt Q9Y6K1); experiment: Inhibition of human DNMT3A catalytic domain expressed in Escherichia coli Rosetta-gamiTM 2(DE3) pLysS competent cells using biotinylated 6-FAM double strand DNA comprising unique CpG site […] at 32 uM incubated for 1 hrs by fluorescence based assay
[3] = biological target: DNA (cytosine-5)-methyltransferase 3B (Homo sapiens) (UniProt Q9UBC3); experiment: Inhibition of human DNMT3B in human KG-1 cells expressing cmv-firefly luciferase assessed as increase in luminescence upto 10 uM incubated for 24 hrs by luciferase reporter gene assay relative to control; assay type: cell-based; conditions: dose microM <=10, time 24.0 hrs
How it was run: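 KG-1 cells stably carrying firefly luciferase (luc+) under a 50%-methylated CMV promoter, seeded at 20 000 cells/well. Treated 24 h with compound (3.2–10 µM) or DMSO. Luciferase quantified by One-Glo luminescence and expressed as fold induction over DMSO control. Mean of three experiments with standard error.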

[4] = Chemical stability of compound in DNMT3A-c enzyme buffer assessed as half life at 1 mM by HPLC analysis; assay type: physicochemical
How it was run: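 Followed over 15 h by reverse-phase HPLC (H2O/acetonitrile gradient with 0.1% formic acid), detection at 250 nm. Remaining compound taken from HPLC peak area. Mean of at least two experiments.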

[5] = biological target: DNA (cytosine-5)-methyltransferase 3B (Homo sapiens) (UniProt Q9UBC3); experiment: Inhibition of human DNMT3B in human KG-1 cells expressing cmv-firefly luciferase assessed as increase in luminescence incubated for 24 hrs by luciferase reporter gene assay relative to control; assay type: cell-based; conditions: dose 3.2-10 µM
How it was run: (§1)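 KG-1 cells stably carrying firefly luciferase under a 50% methylated CMV promoter were seeded at 20 000 cells/well. They were exposed to compound (3.2–10 µM range) or DMSO for 24 h, then luciferase was quantified by One-Glo luminescence. Result is fold induction over DMSO control. Mean of three experiments with standard error.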

KG-1 = experiment: Cytotoxicity against human KG-1 cells assessed as reduction in cell viability measured after 72 hrs by APTlite one step luminescence assay; assay type: functional, cell-based; conditions: KG-1, 72 h
HCT-116 = experiment: Cytotoxicity against human HCT-116 cells assessed as reduction in cell viability measured after 72 hrs by APTlite one step luminescence assay; assay type: functional, cell-based; conditions: HCT-116, 72 h
How it was run: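 KG-1 cells were seeded at 2x10^4 cells/ml in RPMI-1640 with 15% FCS, and HCT116 cells at 1.5x10^4 cells/ml in MEM with HEPES, L-glutamine and 10% FCS, at 37 °C, 5% CO2. Compound was given at 3.2x10-9 to 1x10-5 M on day 0 and again on days 2 and 3. ATP-luminescence read-out on day 4. EC50 is the concentration giving 50% viability loss versus untreated cells. Mean of at least two independent experiments run in duplicate.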

[6] = biological target: DNA (cytosine-5)-methyltransferase 3B (Homo sapiens) (UniProt Q9UBC3); experiment: Inhibition of human DNMT3B in human KG-1 cells expressing cmv-firefly luciferase assessed as increase in luminescence at 5 uM incubated for 24 hrs by luciferase reporter gene assay relative to control; assay type: cell-based
How it was run: as §1

Chain of DNA (cytosine-5)-methyltransferase 3A (Homo sapiens) (Q9Y6K1 whole entry, looked up, the tested form may be a part): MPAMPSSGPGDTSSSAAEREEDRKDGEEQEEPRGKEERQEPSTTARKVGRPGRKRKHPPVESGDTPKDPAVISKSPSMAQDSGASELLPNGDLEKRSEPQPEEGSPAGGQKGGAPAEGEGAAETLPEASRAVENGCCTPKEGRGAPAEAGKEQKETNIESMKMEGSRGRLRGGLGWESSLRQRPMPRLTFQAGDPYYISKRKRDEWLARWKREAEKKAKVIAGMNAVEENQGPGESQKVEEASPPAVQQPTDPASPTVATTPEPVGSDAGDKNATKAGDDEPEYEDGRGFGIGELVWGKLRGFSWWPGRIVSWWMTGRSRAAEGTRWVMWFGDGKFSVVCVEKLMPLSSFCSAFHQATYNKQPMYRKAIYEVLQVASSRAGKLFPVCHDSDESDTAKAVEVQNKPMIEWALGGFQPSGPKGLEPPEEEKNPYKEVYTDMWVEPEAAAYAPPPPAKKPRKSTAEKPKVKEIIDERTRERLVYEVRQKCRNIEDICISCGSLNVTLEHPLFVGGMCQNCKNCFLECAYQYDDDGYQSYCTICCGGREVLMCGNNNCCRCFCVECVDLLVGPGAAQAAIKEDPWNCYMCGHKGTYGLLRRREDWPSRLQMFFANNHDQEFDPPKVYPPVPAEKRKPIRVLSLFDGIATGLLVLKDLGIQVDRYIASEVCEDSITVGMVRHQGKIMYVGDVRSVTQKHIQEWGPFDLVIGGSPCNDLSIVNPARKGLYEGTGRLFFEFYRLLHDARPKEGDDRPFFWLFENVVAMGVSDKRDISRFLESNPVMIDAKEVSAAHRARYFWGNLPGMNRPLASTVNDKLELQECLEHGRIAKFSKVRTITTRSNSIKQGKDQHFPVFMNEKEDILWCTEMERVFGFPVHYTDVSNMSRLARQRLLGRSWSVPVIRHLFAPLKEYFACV

| Structure (SMILES) | EC50 [1] | inhibition [2] [%] | inhibition [3] | EC50 ([1]; read-out: EC50) [µM] | half-life at 1000 µM [4] [h] | Activity [5] | EC50 (KG-1) [µM] | EC50 (HCT-116) [µM] | fold change (FC) [6] |
| --- | --- | --- | --- | --- | --- | --- | --- | --- | --- |
| CC1([N+](=O)[O-])C(=O)c2ccccc2OC1c1ccccc1[N+](=O)[O-] (stereo not given) | – | – | inactive | > 40 | – | – | – | – | – |
| COc1ccc([N+](=O)[O-])c([C@H]2Oc3ccccc3C(=O)[C@]2(Br)[N+](=O)[O-])c1 (racemic) | – | – | – | 5.3 | 7 | Dose-dependent effect | 12.9 | 8.1 | – |
| COc1ccc([N+](=O)[O-])c([C@H]2Oc3ccccc3C(=O)[C@@]2(Br)[N+](=O)[O-])c1 (racemic) | – | – | – | 4.7 | – | Dose-dependent effect | 18.6 | – | – |
| O=C1c2ccccc2OC(c2ccccc2[N+](=O)[O-])C1(Cl)[N+](=O)[O-] (stereo not given) | – | – | inactive | 4.4 | 1 | – | – | – | 2 |
| O=C1c2ccccc2O[C@H](c2ccccc2[N+](=O)[O-])[C@@]1(Br)[N+](=O)[O-] (racemic) | – | – | – | 3.2 | 1.7 | Dose-dependent effect | 13 | 10.7 | 6.1 |
| COc1ccc([N+](=O)[O-])c(C2Oc3ccccc3C(=O)C2(Cl)[N+](=O)[O-])c1 (stereo not given) | – | – | inactive | 4.4 | 3.4 | – | – | – | – |
| O=C1c2ccccc2O[C@H](c2ccccc2[N+](=O)[O-])[C@]1(Br)[N+](=O)[O-] (racemic) | – | – | – | 5.1 | 0.7 | Dose-dependent effect | 5.3 | 12.4 | 8.8 |

Continued, in another order:

| EC50 [1] | inhibition [2] [%] | inhibition [3] | Structure (SMILES) | EC50 ([1]; read-out: EC50) [µM] | half-life at 1000 µM [4] [h] | Activity [5] | EC50 (KG-1) [µM] | EC50 (HCT-116) [µM] | fold change (FC) [6] |
| --- | --- | --- | --- | --- | --- | --- | --- | --- | --- |
| Not Active | 0 | – | COc1ccc([N+](=O)[O-])c(C2Oc3ccccc3C(=O)C2[N+](=O)[O-])c1 (stereo not given) | – | – | – | – | – | – |
| – | – | inactive | O=C1c2ccccc2OC(c2ccccc2)C1(Br)[N+](=O)[O-] (stereo not given) | 6.7 | – | – | – | – | – |
| Not Active | 0 | – | O=C1c2ccccc2OC(c2ccccc2)C1[N+](=O)[O-] (trans isomer) | – | – | – | – | – | – |
| – | – | inactive | O=C1c2ccccc2OC(c2ccccc2[N+](=O)[O-])C1(I)[N+](=O)[O-] (racemic) | 2.8 | > 15 | – | – | – | – |
| – | – | inactive | COc1ccc([N+](=O)[O-])c([C@H]2Oc3ccccc3C(=O)[C@]2(I)[N+](=O)[O-])c1 (racemic) | 2 | > 15 | – | – | – | – |
| – | – | inactive | O=C1c2ccccc2O[C@H](c2ccccc2F)[C@@]1(Br)[N+](=O)[O-] (racemic) | 5.7 | – | – | – | – | – |
| Not Active | 0 | – | O=C1c2ccccc2OC(c2ccccc2[N+](=O)[O-])C1[N+](=O)[O-] (stereo not given) | – | – | – | – | – | – |
